Results from paper PMC4822987 (Acta crystallographica. Section F, Structural biology …, 2016).

What was measured:
[1] = tested on: S. mansoni arginase; conditions: relative to ABH, ref Hai et al., 2014; cited from earlier work
[2] = tested on: human arginase II; conditions: relative to ABH, ref Golebiowski et al., 2013; cited from earlier work
[3] = target: Leishmania mexicana arginase (LmARG) (Leishmania mexicana, UniProt Q6TUJ5); test: Inhibitory activity assay, colorimetric arginase activity; assay type: biochemical
Outline: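 Recombinant LmARG (1 µM) started the reaction in 50 mM EPPS pH 8.0 with 100 µM MnCl2 and 30 mM L-arginine at 21°C. After 20 min it was stopped with H2SO4/H3PO4 acid plus α-isonitrosopropiophenone dye, then heated at 90°C for 1 h. Urea was read at 550 nm. Ki came from IC50 via Cheng–Prusoff, with Km from 0.5–150 mM arginine.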

[4] = tested on: human arginase I; conditions: relative to ABH, ref Van Zandt et al., 2013; cited from earlier work

| IC50 [3] [nM] | Ki [3] [nM] | Compound | improved affinity in comparison with parent inhibitor ABH [1] [fold] | improved inhibitory potency in comparison with parent inhibitor ABH [2] [fold] | improved inhibitory potency (IC50) in comparison with parent inhibitor ABH [4] [fold] |
| --- | --- | --- | --- | --- | --- |
| 1700 ± 400 | 1100 ± 300 | N[C@@](CCCCB(O)O)(C(=O)O)C1CCN(Cc2ccc(Cl)c(Cl)c2)CC1 (racemic) [ABHDP, (R)-2-amino-6-borono-2-[1-(3,4-dichlorobenzyl)piperidin-4-yl]hexanoic acid] | 2.4 | 7.4 | 7.4 |
| 1300 ± 200 | 900 ± 100 | N[C@@H](CCCCB(O)O)C(=O)O [ABH, 2-(S)-amino-6-boronohexanoic acid, reference compound] |  |  |  |
| 2100 ± 300 | 1400 ± 200 | N[C@](CCCCB(O)O)(CCN1CCCCC1)C(=O)O [ABHPE, (R)-2-amino-6-borono-2-[2-(piperidin-1-yl)ethyl]hexanoic acid] | 5.0 | 3.8 | 6.5 |
